An excerpt weighted towards active compounds, which were near 3.1% of everything screened.
OX1R antag-1: antagonists of human orexin 1 receptor (OX1R). O43613. OX1R-expressing cells, FRET antagonist read-out. inhibition, % at 6.6 µM. 330,000 compounds, 1.8% hits. AID 485270; in the data active means inhibition mostly above about 38%, no sharp cut-off; inactive means mostly below about 40%
GalR3 antagonist: antagonists of human GalR3; O60755; HEK293 GalR3-CNG cAMP membrane potential fluorescence; galR3 body fused to GalR1 C-terminus; inhibition, % at 3 µM; 360,000 compounds, 0.44% hits; AID 651719;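 active means inhibition above the screen-wide average plus 3 SD, cut at about 13% in these data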;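 further: forskolin and galanin both at EC90 stimulate the cells; cAMP rise reported by CNG channel membrane potential dye signal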
CHO parental Ca: signal in parental CHO cells, OX1R antagonist counter-screen | inhibition, % at 5.6 µM | AID 463079 | 330,000 compounds, 0.63% hits | parental CHO-K1, ATP-induced calcium, Fluo-8 fluorescence;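 active means inhibition above that plate's mean sample inhibition plus 3 SD, cut at about 26% in these data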
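test system = CHO parental line | reagent = ATP stimulus | measured by = intracellular calcium via Fluo-8 no-wash fluorescent dye | control set = ATP and no-ATP DMSO wells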
GPR7 antag: human neuropeptides B/W receptor 1 antagonism; inhibition, % at 4.4 µM; P48145; 290,000 compounds, 1.1% hits; GPR7-expressing cells, fluorescence antagonist assay; AID 1861; in the data active means inhibition above about 16%, passing the limit was not always enough;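 further: cells stimulated with the agonist NPW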
Target sequence (P48145 whole entry, looked up): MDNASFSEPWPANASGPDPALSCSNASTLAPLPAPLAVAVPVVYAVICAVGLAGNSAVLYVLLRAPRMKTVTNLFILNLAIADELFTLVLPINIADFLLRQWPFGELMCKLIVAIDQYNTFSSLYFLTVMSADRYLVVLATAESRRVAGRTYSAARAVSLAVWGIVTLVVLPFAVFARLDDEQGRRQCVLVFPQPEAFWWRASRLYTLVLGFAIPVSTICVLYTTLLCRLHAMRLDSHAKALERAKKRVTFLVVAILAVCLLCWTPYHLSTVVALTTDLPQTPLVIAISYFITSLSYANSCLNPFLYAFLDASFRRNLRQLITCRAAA
OX1R antag-2: blocks the human orexin 1 receptor. O43613. CHO/OX1R cells, Fluo-8 calcium fluorescence, orexin A. inhibition, % at 5 µM. 330,000 compounds, 0.43% hits. AID 434989;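 active means inhibition above its plate's threshold, mean inhibition of all tested compounds on the plate plus 3 SD, cut at about 37% in these data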
OX1R HTRF conf: OX1R (human) antagonism, HTRF confirmed; shares compounds with OX1R antag-1; OX1R-expressing cells, HTRF antagonist assay; 1,800 compounds, 49% hits; inhibition, % at 6.6 µM; AID 492964; in the data active means inhibition above about 55%;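 further: CHO cells expressing OX1R stimulated with orexin A at about EC80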
CHO-K1 HTRF: counter-screen for OX1R antagonists: effect in parental CHO-K1 cells. AID 493232. inhibition, % at 6.6 µM. 1,800 compounds, 48% hits. shares compounds with OX1R antag-1. HTRF counterscreen; in the data active means inhibition above about 17%
Large screens that a line does not name were inactive (follow-up assays come after a bar, where shown).

O=S(=O)(Cc1nnnn1-c1ccccc1)c1ccc(F)cc1	none
Cc1ccc(S(=O)(=O)NC(=O)COc2ccc([N+](=O)[O-])cc2)cc1	none
C[C@H](CO)N1C[C@H](C)[C@@H](CN(C)S(=O)(=O)c2ccc(F)cc2)Oc2ccc(NC(=O)C3CC3)cc2C1=O	none (no result: GPR7 antag)
COc1ccccc1/C=N/NC(=O)c1cccc(OC(F)(F)C(F)F)c1	none
CC1=CC(=NOC(=O)c2cccc([N+](=O)[O-])c2)C=C(C)C1=O	OX1R antag-1 118 | OX1R HTRF conf inactive | CHO-K1 HTRF 18
O=C(CSc1nnc2nnc3ccccc3n12)N1CCOCC1	OX1R antag-1 94 | OX1R HTRF conf 72 | CHO-K1 HTRF 103
CCOC(=O)C(C)/C(C)=N\Nc1ccc([N+](=O)[O-])cc1[N+](=O)[O-] (stereo unspecified)	OX1R antag-1 85 | OX1R HTRF conf inactive | CHO-K1 HTRF 19
O=C(NNC(=O)c1ccc([N+](=O)[O-])o1)c1ccccc1	OX1R antag-1 136 | OX1R HTRF conf 59 | CHO-K1 HTRF 64
CN(CC(=O)NCc1ccc(F)cc1)S(=O)(=O)c1cccc2nsnc12	none
CN1CCN(Cc2c(O)ccc3cc(-c4ccccn4)c(=O)oc23)CC1	OX1R antag-1 81 | OX1R HTRF conf inactive | CHO-K1 HTRF 33
Cc1cc2nc(SCCOC(=O)Nc3cccc(Cl)c3)nc(C)c2cc1C	none
CCOC(=O)c1cc2c(=O)n3ccccc3nc2n(CC2CCCO2)c1=NC(=O)/C=C/c1ccccc1 (stereo unspecified)	OX1R antag-1 119 | OX1R HTRF conf inactive | CHO-K1 HTRF 42
CC(=O)c1ccc(NC(=O)c2ccc([N+](=O)[O-])o2)cc1	none (no result: OX1R antag-1, CHO parental Ca, OX1R antag-2)
CC(C)CC1NC(=O)c2ccccc2-n2c1nc1ccc(F)cc1c2=O (stereo unspecified)	none (no result: GPR7 antag)
Cc1ccccc1NC(=O)CSc1nnc2ccc(-c3ccncc3)nn12	OX1R antag-1 79 (no result: GPR7 antag) | OX1R HTRF conf inactive | CHO-K1 HTRF 36
O=C(Nc1ncccn1)c1cc([N+](=O)[O-])cc([N+](=O)[O-])c1	OX1R antag-1 107 | OX1R HTRF conf 58 | CHO-K1 HTRF 72
Cc1cc(C)nc(NC(=O)c2ccc([N+](=O)[O-])o2)n1	OX1R antag-1 78 | OX1R HTRF conf inactive | CHO-K1 HTRF 80
Cc1ccc(S(=O)(=O)O/N=C2\CCCc3ccccc32)cc1	none
CC(C)NC(=O)CN1C(=O)C(=O)c2ccccc21	none
Cc1ccc(-n2c3nc(=O)[nH]c(=O)c-3cc3cc([N+](=O)[O-])ccc32)cc1	OX1R antag-1 84 | OX1R HTRF conf 56 | CHO-K1 HTRF 65
O=c1c([N+](=O)[O-])cccn1Cc1ccccc1Cl	OX1R antag-1 79 | OX1R HTRF conf inactive | CHO-K1 HTRF 27
COc1ccc(NC(=O)c2nc(C)n(-c3ccc([N+](=O)[O-])cc3)n2)cc1	OX1R antag-1 107 | OX1R HTRF conf inactive | CHO-K1 HTRF 33
Nc1ccc2c(c1)C(=O)C(=O)c1ccccc1-2	OX1R antag-1 active | OX1R HTRF conf 83 | CHO-K1 HTRF 41
O=C(CSc1cccc[n+]1[O-])Nc1ccc(C(F)(F)F)cc1[N+](=O)[O-]	none
CCN(CC)c1ccc2cc(C(C)=O)c(=O)oc2c1	OX1R antag-1 96 | OX1R HTRF conf inactive | CHO-K1 HTRF inactive
Cc1cc(O)cc(=O)n1-c1cc(C(F)(F)F)cc(C(F)(F)F)c1	none (no result: OX1R antag-1, CHO parental Ca, GPR7 antag, OX1R antag-2)
CCCN(C(=O)CCNC(=O)c1ccc(Cl)cc1)c1c(N)n(Cc2ccccc2)c(=O)[nH]c1=O	none (no result: GPR7 antag)
CCNC1=C(Cl)C(=O)c2ccccc2C1=O	OX1R antag-1 178 | OX1R HTRF conf 58 | CHO-K1 HTRF 93
O=C(CSC1CCc2ccccc21)NNC(=O)Nc1ccc(Cl)cc1 (stereo unspecified)	none (no result: OX1R antag-1, CHO parental Ca, GPR7 antag, OX1R antag-2)
O=C(Nc1ccc(F)cc1)C1CCC(CNc2c(N3CCCCC3)c(=O)c2=O)CC1 (stereo unspecified)	none
O=C(CNC(=O)c1ccccc1)N/N=C/c1ccc([N+](=O)[O-])o1	OX1R antag-1 98 | OX1R HTRF conf inactive | CHO-K1 HTRF 75
CCN(Cc1ccccc1)C(=O)C1CCN(S(=O)(=O)c2ccc3c(c2)OCCO3)CC1	none
COc1cc(S(=O)(=O)NCC2(N3CCCCC3)CCCCC2)ccc1NC(C)=O	none (no result: OX1R antag-1, CHO parental Ca, GPR7 antag, OX1R antag-2)
COC(=O)[C@]12C[C@H](CC(=O)N3CCC(c4ccccc4)CC3)C(=O)N(Cc3ccccc3)C1=C[C@H](C(C)C)O[C@@H]2C1CC1	none (no result: OX1R antag-1, CHO parental Ca, GPR7 antag, OX1R antag-2)
COc1ccc(S(=O)(=O)N2CCCc3nc(-c4ccccc4)ccc32)cc1	none (no result: OX1R antag-1, CHO parental Ca, GPR7 antag, OX1R antag-2)

Bioassay records: PubChem BioAssay, The Scripps Research Institute Molecular Screening Center
